From ChEMBL document CHEMBL4732018, “Design, synthesis, and biological evaluation of pyrazole-linked aloe emodin derivatives as potential anticancer agents” (RSC Med Chem, 2021)
Blank lines part the entries; values can stand above or below the compound they belong to. Activity calls are given as the source filed them. The rule behind the calls is not given here.

What was measured:
[1] = tested on: HepG2; assay: Anticancer activity against human HepG2 cells assessed as cell growth inhibition measured after 48 hrs by MTT assay; type: functional, cell-based; settings: HepG2, 48 h
How it was run: (§1)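 MTT test on ATCC lines grown in RPMI with 10% FBS and antibiotic/antimycotic at 37 °C in 5% CO₂. Cells were seeded at 4 x 10^3/well and treated for 48 h at 2.5, 5, 10 and 20 µM, from DMSO stocks diluted in medium. MTT (10 mg/mL stock) was then added for 3 h and absorbance read at 540 nm. IC50 derived; three independent experiments.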

[2] = tested on: MDA-MB-231; assay: Anticancer activity against human MDA-MB-231 cells assessed as cell growth inhibition measured after 48 hrs by MTT assay; type: functional, cell-based; settings: MDA-MB-231, 48 h; how it was run: as §1
[3] = tested on: HEK293; assay: Cytotoxicity against human HEK293 cells assessed as cell growth inhibition measured after 48 hrs by MTT assay; type: cell-based; settings: HEK293, 48 h; how it was run: as §1
[4] = tested on: B16-F10; assay: Anticancer activity against mouse B16-F10 cells assessed as cell growth inhibition measured after 48 hrs by MTT assay; type: functional, cell-based; settings: B16-F10, 48 h; how it was run: as §1
[5] = tested on: MCF7; assay: Anticancer activity against human MCF-7 cells assessed as cell growth inhibition measured after 48 hrs by MTT assay; type: functional, cell-based; settings: MCF7, 48 h; how it was run: as §1
[6] = tested on: MDA-MB-231; assay: Induction of cell cycle arrest in human MDA-MB-231 cells assessed as accumulation at G2/M phase at 20 uM measured after 24 hrs by PI staining based flow cytometry (reference value: 4.31 %); type: functional
[7] = tested on: MDA-MB-231; assay: Induction of cell cycle arrest in human MDA-MB-231 cells assessed as accumulation at G1/S phase at 20 uM measured after 24 hrs by PI staining based flow cytometry (reference value: 19.33 %); type: functional
[8] = tested on: MDA-MB-231; assay: Induction of apoptosis in human MDA-MB-231 cells assessed as early apoptotic cells at 10 uM measured after 24 hrs by Annexin V-FITC/PI staining based flow cytometric analysis (reference value: 6.73 %); type: functional
[9] = tested on: MDA-MB-231; assay: Induction of apoptosis in human MDA-MB-231 cells assessed as increase in caspase 9 activity at 5 to 20 uM pretreated for 48 hrs followed by LEHD-pNA substrate addition for 2 hrs by colorimetric analysis; type: functional, cell-based; settings: dose 5-20 µM, time 50.0 hrs
[10] = tested on: MDA-MB-231; assay: Induction of apoptosis in human MDA-MB-231 cells assessed as increase in caspase 6 activity at 5 to 20 uM pretreated for 48 hrs followed by VEID-pNA substrate addition for 2 hrs by colorimetric analysis; type: functional, cell-based; settings: dose 5-20 µM, time 50.0 hrs
How it was run: (§2)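 Colorimetric caspase kit. MDA-MB-231 cells were cultured 24 h, then treated at 0, 5, 10 and 20 µM for 48 h. Lysates were mixed with reaction buffer containing 10 mM DTT. pNA substrate was added at 4 mM final (VDVAD for caspase-2, DEVD for caspase-3, VEID for caspase-6) and incubated 2 h at 37 °C. Absorbance read at 405 nm; triplicate, mean ± SD.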

[11] = tested on: MDA-MB-231; assay: Induction of cell cycle arrest in human MDA-MB-231 cells assessed as accumulation at G2/M phase at 5 uM measured after 24 hrs by PI staining based flow cytometry (reference value: 4.31 %); type: functional
[12] = tested on: MDA-MB-231; assay: Induction of apoptosis in human MDA-MB-231 cells assessed as late apoptotic cells at 20 uM measured after 24 hrs by Annexin V-FITC/PI staining based flow cytometric analysis; type: functional
[13] = tested on: MDA-MB-231; assay: Induction of cell cycle arrest in human MDA-MB-231 cells assessed as accumulation at G0/G1 phase at 20 uM measured after 24 hrs by PI staining based flow cytometry (reference value: 76.36 %); type: functional
[14] = tested on: MDA-MB-231; assay: Induction of membrane disintegrity in human MDA-MB-231 cells assessed as increase in LDH release at 2.5 to 20 uM incubated for 48 hrs by LDH leakage assay; type: functional, cell-based; settings: dose 2.5-20 µM
How it was run: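 Extracellular LDH kit assay. Cells were seeded at 4 x 10^3/well and treated 48 h at various concentrations. 20 µL of culture supernatant was assayed with absorbance at 450 nm. Results are expressed as % LDH leakage relative to untreated control cells; triplicate, mean ± SD.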

[15] = tested on: MDA-MB-231; assay: Induction of apoptosis in human MDA-MB-231 cells assessed as increase in caspase 3 activity at 5 to 20 uM pretreated for 48 hrs followed by DEVD-pNA substrate addition for 2 hrs by colorimetric analysis; type: functional, cell-based; settings: dose 5-20 µM, time 50.0 hrs; how it was run: as §2
[16] = tested on: MDA-MB-231; assay: Induction of apoptosis in human MDA-MB-231 cells assessed as increase in caspase 8 activity at 5 to 20 uM pretreated for 48 hrs followed by IETD-pNA substrate addition for 2 hrs by colorimetric analysis; type: functional, cell-based; settings: dose 5-20 µM, time 50.0 hrs
[17] = tested on: MDA-MB-231; assay: Induction of cell cycle arrest in human MDA-MB-231 cells assessed as accumulation at G1/S phase at 5 uM measured after 24 hrs by PI staining based flow cytometry (reference value: 19.33 %); type: functional
[18] = tested on: MDA-MB-231; assay: Induction of apoptosis in human MDA-MB-231 cells assessed as late apoptotic cells at 5 uM measured after 24 hrs by Annexin V-FITC/PI staining based flow cytometric analysis; type: functional
[19] = tested on: MDA-MB-231; assay: Induction of apoptosis in human MDA-MB-231 cells assessed as early apoptotic cells at 20 uM measured after 24 hrs by Annexin V-FITC/PI staining based flow cytometric analysis (reference value: 6.73 %); type: functional
[20] = tested on: MDA-MB-231; assay: Induction of apoptosis in human MDA-MB-231 cells assessed as late apoptotic cells at 10 uM measured after 24 hrs by Annexin V-FITC/PI staining based flow cytometric analysis; type: functional
[21] = tested on: MDA-MB-231; assay: Induction of apoptosis in human MDA-MB-231 cells assessed as increase in caspase 2 activity at 5 to 20 uM pretreated for 48 hrs followed by VDVAD-pNA substrate addition for 2 hrs by colorimetric analysis; type: functional, cell-based; settings: dose 5-20 µM, time 50.0 hrs; how it was run: as §2
[22] = tested on: MDA-MB-231; assay: Induction of apoptosis in human MDA-MB-231 cells assessed as early apoptotic cells at 5 uM measured after 24 hrs by Annexin V-FITC/PI staining based flow cytometric analysis (reference value: 6.73 %); type: functional
[23] = tested on: MDA-MB-231; assay: Induction of cell cycle arrest in human MDA-MB-231 cells assessed as accumulation at sub G0 phase at 20 uM measured after 24 hrs by PI staining based flow cytometry (reference value: 1.33 %); type: functional
[24] = tested on: MDA-MB-231; assay: Induction of cell cycle arrest in human MDA-MB-231 cells assessed as accumulation at G2/M phase at 10 uM measured after 24 hrs by PI staining based flow cytometry (reference value: 4.31 %); type: functional
[25] = tested on: MDA-MB-231; assay: Induction of cell cycle arrest in human MDA-MB-231 cells assessed as accumulation at G0/G1 phase at 10 uM measured after 24 hrs by PI staining based flow cytometry (reference value: 76.36 %); type: functional
[26] = tested on: MDA-MB-231; assay: Induction of cell cycle arrest in human MDA-MB-231 cells assessed as accumulation at sub G0 phase at 10 uM measured after 24 hrs by PI staining based flow cytometry (reference value: 1.33 %); type: functional
[27] = tested on: MDA-MB-231; assay: Induction of cell cycle arrest in human MDA-MB-231 cells assessed as accumulation at G0/G1 phase at 5 uM measured after 24 hrs by PI staining based flow cytometry (reference value: 76.36 %); type: functional
[28] = tested on: MDA-MB-231; assay: Induction of cell cycle arrest in human MDA-MB-231 cells assessed as accumulation at G1/S phase at 10 uM measured after 24 hrs by PI staining based flow cytometry (reference value: 19.33 %); type: functional
[29] = tested on: MDA-MB-231; assay: Induction of cell cycle arrest in human MDA-MB-231 cells assessed as accumulation at sub G0 phase at 5 uM measured after 24 hrs by PI staining based flow cytometry (reference value: 1.33 %); type: functional

Structure (SMILES): CCOC(=O)c1c(-c2cc(O)c3c(c2)C(=O)c2cccc(O)c2C3=O)nn(-c2ccccc2)c1C(=O)OCC
IC50 [1]: 12.3 µM
IC50 [2]: 21.7 µM
IC50 [3]: 4.56 µM
IC50 [4]: 2.22 µM
IC50 [5]: 3.18 µM

Structure (SMILES): COC(=O)c1c(-c2cc(O)c3c(c2)C(=O)c2cccc(O)c2C3=O)nn(-c2ccccc2C)c1C(=O)OC
IC50 [1]: 3.46 µM
IC50 [2]: 1.49 µM
IC50 [3]: 5.01 µM
IC50 [4]: 3.34 µM
IC50 [5]: 4.66 µM

Structure (SMILES): COC(=O)c1c(-c2cc(O)c3c(c2)C(=O)c2cccc(O)c2C3=O)nn(-c2ccc(C)cc2)c1C(=O)OC
Activity [6]: 12.33%
Activity [7]: 17.85%
Activity [8]: 16.43%
IC50 [1]: 5.62 µM
IC50 [2]: 1.32 µM
Activity [9]: Active
Activity [10]: Active
Activity [11]: 5.77%
Activity [12]: 71.81%
Activity [13]: 69.82%
Activity [14]: Active
IC50 [3]: 30.1 µM
IC50 [4]: 9.57 µM
Activity [15]: Active
Activity [16]: Active
IC50 [5]: 0.99 µM
Activity [17]: 36.97%
Activity [18]: 19%
Activity [19]: 12.47%
Activity [20]: 38.13%
Activity [21]: Active
Activity [22]: 38.3%
Activity [23]: 25.8%
Activity [24]: 4.54%
Activity [25]: 63.3%
Activity [26]: 8.2%
Activity [27]: 57.25%
Activity [28]: 32.1%
Activity [29]: 3.22%

Structure (SMILES): CCOC(=O)c1c(-c2cc(O)c3c(c2)C(=O)c2cccc(O)c2C3=O)nn(-c2ccc(C(C)C)cc2)c1C(=O)OCC
IC50 [1]: 3.35 µM
IC50 [2]: 4.46 µM
IC50 [3]: 9.32 µM
IC50 [4]: 1.15 µM
IC50 [5]: 0.87 µM

Structure (SMILES): COC(=O)c1c(-c2cc(O)c3c(c2)C(=O)c2cccc(O)c2C3=O)nn(-c2ccccc2)c1C(=O)OC
IC50 [1]: 3.41 µM
IC50 [2]: 6.78 µM
IC50 [3]: 8.86 µM
IC50 [4]: 5.61 µM
IC50 [5]: 9.96 µM

Structure (SMILES): CCOC(=O)c1c(-c2cc(O)c3c(c2)C(=O)c2cccc(O)c2C3=O)nn(-c2ccc(OC)cc2)c1C(=O)OCC
IC50 [1]: 5.68 µM
IC50 [2]: 4.7 µM
IC50 [3]: 10.1 µM
IC50 [4]: 2.15 µM
IC50 [5]: 3.86 µM

The next compounds have a lower IC50 [1] than those just listed; values first:

IC50 [1]: 3.15 µM
IC50 [2]: 4.99 µM
IC50 [4]: 2.9 µM
IC50 [5]: 2.68 µM
Structure (SMILES): O=Cc1cc(O)c2c(c1)C(=O)c1cccc(O)c1C2=O
IC50 [3]: 4.49 µM

IC50 [1]: 2.6 µM
IC50 [2]: 1.85 µM
IC50 [4]: 5.4 µM
IC50 [5]: 7.26 µM
Structure (SMILES): CCOC(=O)c1c(-c2cc(O)c3c(c2)C(=O)c2cccc(O)c2C3=O)nn(-c2cccc(F)c2)c1C(=O)OCC
IC50 [3]: 1.93 µM

IC50 [1]: 2.29 µM
IC50 [2]: 3.68 µM
IC50 [4]: 6.09 µM
IC50 [5]: 1.16 µM
Structure (SMILES): COC(=O)c1c(-c2cc(O)c3c(c2)C(=O)c2cccc(O)c2C3=O)nn(-c2ccc(OC(F)(F)F)cc2)c1C(=O)OC
IC50 [3]: 6.84 µM

IC50 [1]: 1.34 µM
IC50 [2]: 1.15 µM
IC50 [4]: 3.46 µM
IC50 [5]: 4.62 µM
Structure (SMILES): CCOC(=O)c1c(-c2cc(O)c3c(c2)C(=O)c2cccc(O)c2C3=O)nn(-c2ccc(C#N)cc2)c1C(=O)OCC
IC50 [3]: 1.97 µM
